Test results published in ChEMBL document CHEMBL1156683, “Basic 3-hydroxypyridin-4-ones: potential antimalarial agents” (Eur J Med Chem, 2008).

Tests used:
[1] = Partition coefficient, log P of the compound; format: physicochemical; conditions: octanol/water
Method in brief: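 Calculated from the measured octanol/MOPS pH 7.4 distribution coefficient divided by the fraction of neutral species at pH 7.4, which is derived from the measured pKa values.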

[2] = Octanol-MOPS buffer distribution coefficient, DC at pH 7.4; format: physicochemical; conditions: octanol/water
Method in brief: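 Automated continuous-flow filter-probe method, 1-octanol versus 50 mM MOPS buffer pH 7.4, phases mutually presaturated. Compound dissolved in buffer to absorbance 0.5–1.5 units at a preselected wavelength; aqueous phase separated by hydrophilic cellulose filter and read by absorbance. n = 5.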

[3] = Dissociation constant, pKa corresponding to deprotonation of the basic substituent by potentiometric titration; format: physicochemical
Method in brief: (§1)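 Ligand protonation constants from an automated titration system, potentiometric and spectrophotometric read-outs. Values optimized by non-linear least-squares regression, accuracy ±0.02 pH unit.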

[4] = Dissociation constant, pKa corresponding to protonation of the 4-hydroxy group by spectrophotometric titration; format: physicochemical; method in brief: as §1
[5] = Dissociation constant, pKa corresponding to dissociation of the 3-hydroxyl group by spectrophotometric titration; format: physicochemical; method in brief: as §1
[6] = Dissociation constant, pKa corresponding to protonation of the 4-hydroxy group by potentiometric titration; format: physicochemical; method in brief: as §1
[7] = Dissociation constant, pKa corresponding to dissociation of the 3-hydroxyl group by potentiometric titration; format: physicochemical; method in brief: as §1
Plasmodium falciparum = assay: Antimalarial activity against chloroquine-resistant Plasmodium falciparum TM267TR after 24 hrs by [3H]hypoxanthine; format: functional, organism-based
Method in brief: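 Clone maintained in human red cells in RPMI 1640 with 10% human serum, 25 mM HEPES and 25 mM NaHCO₃. Cultures were sorbitol-synchronized, washed, then diluted with normal red cells to 1% hematocrit and 0.5% parasitemia. Incubated with serial dilutions of chelator. ³H-hypoxanthine pulse for a further 18 h, then harvested and counted by scintillation. IC₅₀ by non-linear regression of triplicate dose-response curves.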

Rattus norvegicus [8] = assay: Iron-clearing efficiency in po dosed [59Fe]ferritin-loaded Wistar rat assessed as iron removal; format: functional
Method in brief: (§2)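 Male Wistar rats, normal, fasted, 190–230 g. Hepatocytes labelled with ⁵⁹Fe by tail-vein [⁵⁹Fe]ferritin; chelator given orally 1 h later, controls received water. Individual metabolic cages collected urine and faeces; food allowed 1 h after dosing, water unrestricted. Killed 24 h after ferritin; liver and gastrointestinal tract with contents and faeces gamma counted.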

[9] = Dissociation constant, pKa corresponding to deprotonation of the basic substituent by spectrophotometric titration; format: physicochemical; method in brief: as §1
Rattus norvegicus [10] = assay: Iron-clearing efficiency in po dosed [59Fe]ferritin-loaded Wistar rat assessed as iron mobilization; format: functional; method in brief: as §2

SMILES	logP [1]	D [2]	pKa [3]	pKa [4]	pKa [5]	pKa [6]	pKa [7]	IC50 (Plasmodium falciparum) [µM]	Activity (Rattus norvegicus [8]) [%]	pKa [9]	Activity (Rattus norvegicus [10]) [%]
CCc1c(O)c(=O)ccn1CCCn1ccnc1	-0.326	0.42	6.55	3.15	9.66	3.09	9.71	65	2.9	6.47	6.8
Cc1c(O)c(=O)ccn1CCN1CCOCC1	-0.909	0.122	4.89	2.64	9.68	2.67	9.71	50	–	4.91	–
O=c1ccn(CCN2CCCCC2)c(CO)c1O	0.019	0.501	7.35	2.2	9.24	2.25	9.28	10	19.4	7.43	23.3
Cc1c(O)c(=O)ccn1CCN1CCCCC1	0.31	0.96	7.42	2.88	9.71	2.77	9.63	35	18.8	7.47	22.7
Cn1cc(O)c(=O)cc1CN1CCCCC1	0.64	3.493	6.74	2.16	8.86	2.15	8.85	31	–	6.72	–
Cc1cc(=O)c(O)c(CN2CCCCC2)n1C	0.559	2.536	7.07	2.73	10.3	2.5	10.8	23	–	6.98	–
CCn1ccc(=O)c(O)c1C(C)O (stereo unspecified)	-0.557	0.266	–	–	–	–	–	45	44.5	–	48.4
Cc1c(O)c(=O)ccn1C [DEFERIPRONE]	–	0.17	–	–	–	–	–	67.5	9.5	–	13.4
Cn1c(CO)cc(=O)c(O)c1CN1CCCCC1	0.295	1.636	6.74	2.41	10.4	2.14	10.5	29	–	6.67	–
CC(O)c1c(O)c(=O)ccn1CCN1CCCCC1 (stereo unspecified)	0.242	0.908	7.37	2.14	8.73	2.17	8.7	8	19.2	7.35	23.1
CCc1c(O)c(=O)ccn1CCN(C)C	-0.114	0.538	6.88	2.68	9.58	2.62	9.66	85	16.4	7.16	20.3
CCc1c(O)c(=O)ccn1CC	0.257	1.79	–	–	–	–	–	55	54.4	–	58.3
CCN(CC)CCn1ccc(=O)c(O)c1C	0.059	0.493	7.53	2.66	9.6	2.63	9.65	50	8.5	7.5	12.4
Cc1cc(=O)c(O)c(CN2CCOCC2)n1C	-0.435	0.364	4.89	2.43	9.72	2.38	10.1	50	–	4.82	–
O=c1cc(CN2CCCCC2)n(CCN2CCCCC2)cc1O	1.84	26.11	7.58	2.04	8.95	1.16	8.83	21.5	–	7.6	–
CCc1c(O)c(=O)ccn1CCN1CCCCC1	0.946	4.591	7.34	2.74	9.7	2.73	9.67	25	26.5	7.38	30.4
Cc1c(O)c(=O)ccn1CCCn1ccnc1	-0.392	0.344	6.6	3.08	9.82	3.13	9.92	85	1.4	6.71	5.3
Cn1c(CO)cc(=O)c(O)c1CN1CCOCC1	-0.765	0.17	5.1	2.14	9.75	1.98	9.77	35	–	4.99	–
Cc1c(O)c(=O)ccn1CCN(C)C	-0.657	0.154	7.05	2.86	9.58	2.74	9.75	80	9.1	7.02	13
